In ChEMBL document CHEMBL4196009, “Novel vitexin-inspired scaffold against leukemia” (Eur J Med Chem, 2018) one finds EC50, Activity and viability data, which are given here for 18 compounds.

Assay [1] concerns HepG2. Briefly: Antiproliferative activity against human HepG2 cells after 72 hrs by CelTiter-Glo assay. It is filed as functional, cell-based. The conditions noted are these: HepG2, 72 h.
Assay [2] has as its system THLE-2. Description: Antiproliferative activity against human THLE2 cells after 72 hrs by CelTiter-Glo assay. It is filed as cell-based. Conditions: THLE-2, 72 h.
The subject of assay [3] is BJ. Briefly: Antiproliferative activity against human BJ cells after 72 hrs by CelTiter-Glo assay. It is filed as cell-based.
In assay [4] the test system is KOPN-8. Briefly: Antiproliferative activity against human KOPN8 cells after 72 hrs by CelTiter-Glo assay. It is filed as functional, cell-based. The conditions noted are these: KOPN-8, 72 h.
Assay [5] relates to SUP-B15. Description: Antiproliferative activity against human SUP-B15 cells after 72 hrs by CelTiter-Glo assay. It is filed as functional, cell-based. The conditions noted are these: SUP-B15, 72 h.
Assay [6] deals with SEM cells. Description: Antiproliferative activity against human SEM cells after 72 hrs by CelTiter-Glo assay. It is filed as functional, cell-based.
Assay [7] has as its system UoC-B1. Briefly: Antiproliferative activity against human UOCB1 cells after 72 hrs by CelTiter-Glo assay. The conditions noted are these: UoC-B1, 72 h. The format is functional, cell-based.
Assay [8] deals with KOPN-8. Description: Induction of apoptosis in human KOPN8 cells assessed as necrotic cells at 10 uM after 24 hrs by Annexin V-FITC/propidium iodide staining-based flow cytometry (reference value: 0.2%). The format is functional. The procedure, abridged: (§1)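 KOPN-8 cells were treated for 24 h, with a DMSO vehicle control and a staurosporine positive control. Cells were stained with FITC-Annexin V and propidium iodide and analysed by flow cytometry. Quadrant gating separated viable, early apoptotic, late apoptotic (Q2) and necrotic populations.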
For orientation: In flow cytometry, cells or beads pass a laser one at a time.

Assay [9] deals with SUP-B15. Briefly: Induction of apoptosis in human SUP-B15 cells assessed as viable cells at 10 uM after 24 hrs by Annexin V-FITC/propidium iodide staining-based flow cytometry (reference value: 82.8%). Conditions: SUP-B15, 24 h, read-out: Activity. It is filed as functional.
For assay [10], the system named is KOPN-8. Briefly: Induction of apoptosis in human KOPN8 cells assessed as viable cells at 10 uM after 24 hrs by Annexin V-FITC/propidium iodide staining-based flow cytometry (reference value: 85.2%). The conditions noted are these: KOPN-8, 24 h, read-out: Activity. It is filed as functional. The procedure, abridged:
as §1

In assay [11] the test system is KOPN-8. Briefly: Induction of apoptosis in human KOPN8 cells assessed as late apoptotic cells at 10 uM after 24 hrs by Annexin V-FITC/propidium iodide staining-based flow cytometry (reference value: 9.5%). The format is functional. The method, boiled down:
as §1

Assay [12] deals with SUP-B15. Briefly: Induction of apoptosis in human SUP-B15 cells assessed as early apoptotic cells at 10 uM after 24 hrs by Annexin V-FITC/propidium iodide staining-based flow cytometry (reference value: 0.1%). The format is functional.
Assay [13] relates to KOPN-8. Description: Cell cycle arrest in human KOPN8 cells assessed as accumulation at S phase at 10 uM after 24 hrs by propidium iodide staining-based flow cytometry (reference value: 66.56%). It is filed as functional. The method, boiled down: (§2)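 KOPN-8 cells treated 24 h alongside a DMSO vehicle and a staurosporine (2.0 µM) positive control. Apoptosis was scored by FITC Annexin V / propidium iodide flow cytometry with quadrant gating (early, late apoptotic). DNA content was measured by PI staining to give the percentage of cells in G0/G1, S and G2/M. Groups were compared by t-test; error bars are SD.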

The subject of assay [14] is KOPN-8. Description: Cell cycle arrest in human KOPN8 cells assessed as accumulation at G0/G1 phase at 10 uM after 24 hrs by propidium iodide staining-based flow cytometry (reference value: 24.77%). It is filed as functional. The procedure, abridged:
as §2

Assay [15] has as its system SUP-B15. Briefly: Induction of apoptosis in human SUP-B15 cells assessed as late apoptotic cells at 10 uM after 24 hrs by Annexin V-FITC/propidium iodide staining-based flow cytometry (reference value: 2.2%). It is filed as functional.
In assay [16] the test system is KOPN-8. Description: Cell cycle arrest in human KOPN8 cells assessed as accumulation at G2/M phase at 10 uM after 24 hrs by propidium iodide staining-based flow cytometry (reference value: 9.67%). It is filed as functional. The procedure, abridged:
as §2

In assay [17] the test system is SUP-B15. Description: Induction of apoptosis in human SUP-B15 cells assessed as necrotic cells at 10 uM after 24 hrs by Annexin V-FITC/propidium iodide staining-based flow cytometry (reference value: 9.2%). The format is functional.
The subject of assay [18] is KOPN-8. Briefly: Induction of apoptosis in human KOPN8 cells assessed as early apoptotic cells at 10 uM after 24 hrs by Annexin V-FITC/propidium iodide staining-based flow cytometry (reference value: 0.1%). It is filed as functional. The method, boiled down: as §2
Assay [19] concerns MDA-MB-231. Description: Cell cycle arrest in human MDA-MB-231 cells assessed as accumulation at G0/G1 phase at 20 uM after 24 hrs by propidium iodide staining-based flow cytometry (reference value: 70.47%). The format is functional.
In assay [20] the test system is MDA-MB-231. Description: Cell cycle arrest in human MDA-MB-231 cells assessed as accumulation at G2/M phase at 20 uM after 24 hrs by propidium iodide staining-based flow cytometry (reference value: 9.38%). It is filed as functional.
The subject of assay [21] is MDA-MB-231. Description: Cell cycle arrest in human MDA-MB-231 cells assessed as accumulation at S phase at 20 uM after 24 hrs by propidium iodide staining-based flow cytometry (reference value: 20.15%). The format is functional.

The structures appear in SMILES notation.

As usually defined, the EC50 is the concentration that produces a half-maximal response. On to `COC(=O)c1cc(=O)c2c(OC)cc(OC)cc2n1S(=O)(=O)c1ccc(C)cc1`, for which the EC50 in assay [1] was more than 20 µM; in [2], 149 µM; in assay [3], 139 µM; in assay [4], 6 µM; in assay [5] it was 9.7 µM; in assay [6], 5.8 µM.

For the compound `O=c1cc(-c2ccc(O)cc2)oc2c([C@@H]3O[C@H](CO)[C@@H](O)[C@H](O)[C@H]3O)c(O)cc(O)c12` [VITEXIN], the concentration giving a half-maximal response (EC50) in assay [7] is more than 43.3 µM; in [1] it was more than 43.3 µM; in [2], 200 µM; in [3], more than 86.2 µM; in assay [4] it was more than 43.3 µM; in [5], 50.7 µM. In addition, the EC50 in assay [6] is more than 43.3 µM.

As to `COc1cc(OC)c2c(=O)cc(C(=O)Nc3ccc(Oc4ccc([N+](=O)[O-])cc4)cc3)[nH]c2c1`, the EC50 is more than 23 µM in assay [1]; 90 µM in [2]; more than 23 µM in assay [3]; 20.5 µM in assay [4]; 4.3 µM in [5]; 0.48 µM in assay [6].

With `COC(=O)c1cc(=O)c2cc(NC(=O)NC3c4ccccc4-c4ccccc43)ccc2[nH]1`, the EC50 in assay [7] is more than 12.1 µM; in assay [1], more than 12.1 µM; in [3], more than 24.1 µM; in [4], more than 12.1 µM; in assay [5], more than 24.1 µM; in assay [6] it was more than 12.1 µM.

For `COC(=O)c1cc(=O)c2cc(NC(=O)Nc3ccc(Cl)c(Cl)c3)ccc2[nH]1`, the EC50 is more than 6.35 µM in assay [7]; more than 6.35 µM in assay [1]; more than 12.6 µM in [3]; more than 6.35 µM in assay [4]; 5.52 µM in [5]; more than 6.35 µM in assay [6].

As to `COC(=O)c1cc(=O)c2cc(NC(=O)NCc3ccccc3)ccc2[nH]1`, the EC50 in assay [7], in assay [1], in assay [3], in [4], in assay [5] and in assay [6] was more than 19.5 µM throughout.

Take `COC(=O)c1cc(=O)c2cc(NC(=O)Nc3cccc(C(C)=O)c3)ccc2[nH]1`: the EC50 in assay [7] was more than 8.08 µM; in assay [1], more than 8.08 µM; in [3], more than 16.1 µM; in assay [4], more than 8.08 µM; in [5] it was 11.4 µM; in [6] it was more than 8.08 µM.

For the compound `COc1cc(OC)c2c(=O)cc(C(=O)Nc3cccc(-c4nccs4)c3)[nH]c2c1`, the EC50 in [7], in [1], in [3], in assay [4], in [5] and in [6] was more than 54 µM each time.

With `COC(=O)c1cc(=O)c2cc(NC(=O)Nc3cc(OC)c(OC)c(OC)c3)ccc2[nH]1`, the EC50 is more than 43.3 µM in [7]; more than 43.3 µM in assay [1]; more than 86.2 µM in assay [3]; more than 43.3 µM in [4]; more than 86.2 µM in assay [5]; more than 43.3 µM in assay [6].

As for `C=C(C)c1cccc(C(C)(C)NC(=O)Nc2ccc3[nH]c(C(=O)OC)cc(=O)c3c2)c1`, the EC50 in assay [7] was more than 11.5 µM; in [1] it was more than 11.5 µM; in assay [3] it was more than 23 µM; in [4], more than 11.5 µM; in assay [5] it was more than 23 µM; in [6], more than 11.5 µM.

Regarding `COc1cc(OC)c2c(=O)cc(C(=O)N3CCN(C(=O)OC(C)(C)C)CC3)[nH]c2c1`, the Activity in assay [8] is 0.5%; in [11], 24.9%; in assay [12], 0%; in [13] it was 61.36%; in [14] it was 29.78%; in [15], 3.2%. In addition, the Activity in assay [16] came out at 8.86%; in [17] it was 11.3%; in [18], 0.2%. In addition, the viability at 10 µM in assay [9] was determined as 77.7%; in assay [10], 63.7%. Moreover, the EC50 in [1] was 11.3 µM; in [2], 299 µM; in [3] it was 13.8 µM; in assay [4], 6.73 µM; in assay [5], 3.98 µM; in assay [6], 47 µM.

With `COC(=O)c1cc(=O)c2cc(NC(=O)Nc3ccc(Cl)c(C(F)(F)F)c3)ccc2[nH]1`, the Activity was 0.3% in assay [8]; 12.3% in [11]; 0.1% in [12]; 48.5% in assay [13]; 40.39% in [14]; 9.3% in [15]. Also, the Activity is 11.11% in [16], 16.4% in assay [17] and 0.1% in assay [18]. Also, the EC50 is more than 6.35 µM in [7]; more than 6.35 µM in [1]; more than 12.6 µM in [3]; more than 6.35 µM in assay [4]; more than 12.6 µM in assay [5]; more than 6.35 µM in assay [6]. Further, the viability at 10 µM in assay [9] came to 65.5%; in [10], 80.7%.

On to `COC(=O)c1cc(=O)c2cc(NC(=O)NCCc3cccs3)ccc2[nH]1`, for which the EC50 in assay [7] is more than 9.81 µM; in assay [1], more than 9.81 µM; in [3], more than 19.5 µM; in [4], more than 9.81 µM; in assay [5], more than 19.5 µM; in assay [6], more than 9.81 µM.

Turning to `COc1ccc(-c2cc(=O)c3c(OC)cc(OC)cc3n2Cc2ccccc2)cc1`, the EC50 is more than 17.3 µM in assay [7]; more than 17.3 µM in [1]; more than 34.5 µM in [3]; more than 17.3 µM in [4]; more than 34.5 µM in assay [5]; more than 17.3 µM in assay [6].

`CCOC(=O)[C@H](Cc1ccccc1)NC(=O)Nc1ccc2[nH]c(C(=O)OC)cc(=O)c2c1`: the EC50 in assay [7] was more than 13.9 µM; in [1], more than 13.9 µM; in [3] it was more than 27.6 µM; in [4] it was more than 13.9 µM; in assay [5], 16.5 µM; in assay [6], more than 13.9 µM.

On to `COc1cc(OC)c2c(=O)cc(C(=O)Nc3ccc(Oc4ccc(F)cc4)cc3)[nH]c2c1`, for which the EC50 in [7], in assay [1], in assay [3], in [4], in assay [5] and in assay [6] was more than 50 µM each time.

On to `COC(=O)c1cc(=O)c2cc(NC(=O)Nc3ccc(C(F)(F)F)cc3[N+](=O)[O-])ccc2[nH]1`, for which the EC50 in assay [7] is more than 26 µM; in [1], more than 26 µM; in assay [3] it was more than 51.7 µM; in assay [4], more than 26 µM; in assay [5] it was more than 51.7 µM; in [6], 22.5 µM.

In the case of `COc1ccc(-c2c(Br)c(=O)c3c(OC)cc(OC)cc3n2S(=O)(=O)c2ccc(OC)cc2)cc1`, the Activity is 70.02% in [19], 11.79% in [20] and 18.2% in assay [21]. Also, the EC50 is more than 20 µM in assay [1]; 69 µM in assay [2]; 49.7 µM in assay [3]; 2.58 µM in assay [4]; 2.92 µM in assay [5]; 1.9 µM in assay [6].
